Converted amounts (≈) assume the structure as drawn.
Assays:
Format in all cases: functional
Escherichia coli [1] = experiment: Antimicrobial activity against Escherichia coli JM83 harboring pACYC184-ATEM by serial dilution method
How it was run: (§1)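 Broth serial dilution in LB medium, microtitre format; inoculum 5 x 10^5 CFU/ml; incubated with antibiotic overnight at 37°C; MIC read after overnight growth.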

Escherichia coli [2] = experiment: Antimicrobial activity against Escherichia coli JM83 harboring pACYC184-TEM by serial dilution method; how it was run: as §1
Escherichia coli [3] = experiment: Antimicrobial activity against Escherichia coli JM83 by serial dilution method; how it was run: as §1

CC1(C)S[C@@H]2[C@H](NC(=O)[C@H](N)c3ccccc3)C(=O)N2[C@H]1C(=O)O [AMPICILLIN]
MIC (Escherichia coli [1]): 4000 µg/mL (≈ 11400 µM)
MIC (Escherichia coli [2]): 4000 µg/mL (≈ 11400 µM)
MIC (Escherichia coli [3]): 4 µg/mL (≈ 11.4 µM)

CC(=O)OCC1=C(C(=O)O)N2C(=O)[C@@H](NC(=O)Cc3cccs3)[C@H]2SC1 [CEPHALOTHIN]
MIC (Escherichia coli [1]): 64 µg/mL (≈ 161 µM)
MIC (Escherichia coli [2]): 64 µg/mL (≈ 161 µM)
MIC (Escherichia coli [3]): 4 µg/mL (≈ 10.1 µM)

CC(C)(O/N=C(\C(=O)N[C@@H]1C(=O)N2C(C(=O)[O-])=C(C[n+]3ccccc3)CS[C@H]12)c1csc(N)n1)C(=O)O [CEFTAZIDIME]
MIC (Escherichia coli [1]): 0.3 µg/mL (≈ 0.549 µM)
MIC (Escherichia coli [2]): 0.3 µg/mL (≈ 0.549 µM)
MIC (Escherichia coli [3]): 0.3 µg/mL (≈ 0.549 µM)

Cc1onc(-c2ccccc2)c1C(=O)N[C@@H]1C(=O)N2[C@@H]1SC(C)(C)[C@@H]2C(=O)O [OXACILLIN]
MIC (Escherichia coli [1]): 8000 µg/mL (≈ 19900 µM)
MIC (Escherichia coli [2]): 64 µg/mL (≈ 159 µM)
MIC (Escherichia coli [3]): 2 µg/mL (≈ 4.98 µM)

O=C(Cc1cccs1)N[C@@H]1C(=O)N2C(C(=O)[O-])=C(C[n+]3ccccc3)CS[C@H]12 [CEPHALORIDINE]
MIC (Escherichia coli [1]): 32 µg/mL (≈ 77 µM)
MIC (Escherichia coli [2]): 32 µg/mL (≈ 77 µM)
MIC (Escherichia coli [3]): 2 µg/mL (≈ 4.81 µM)
